The values below come from ChEMBL document CHEMBL1152736, “Synthesis and biological testing of thioalkane- and thioarene-spaced bis-beta-D-glucopyranosides” (Bioorg Med Chem, 2009).

Activity calls are given as the source filed them. The calls are words filed in the database; no cut-off is given here.

Common to all, as to assay type: functional, cell-based
Experiment [1] concerns U-937. As to the kind of experiment: Stimulation of growth of human U937 cells at 25 to 50 uM after 24 hrs.
Experiment [2] relates to MOLT-3. As to the kind of experiment: Stimulation of growth of human MOLT3 cells at 25 to 50 uM after 24 hrs.
The subject of experiment [3] is U-937. As to the kind of experiment: Reduction in viability of human U937 at 75 uM after 24 hrs by MTS assay. An outline of the steps: (§1)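 MTS colorimetric assay: 2 × 10⁴ cells in 100 µL RPMI-1640 with 5% FBS, 2 mM L-glutamine and penicillin–streptomycin, with compound or DMSO vehicle for 24 h. MTS reagent then added for 4 h and absorbance read at 490 nm. Mean and SD of three determinations. Comparison with vehicle by Student's t-test.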
For orientation: Tetrazolium dyes change colour on reduction, which living cells bring about.

Experiment [4] concerns MOLT-3. As to the kind of experiment: Reduction in viability of human MOLT3 cells at 75 uM after 24 hrs by MTS assay. The method in brief:
as §1

For experiment [5], the system named is MOLT-3. The experiment can be described thus: Induction of apoptosis in human MOLT3 cells at 10 uM after 24 hrs by fluorescence microscopy. The method in brief: (§2)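 Cells exposed 24 h to DMSO vehicle or test agent at 10–75 µM. Stained with acridine orange; apoptosis scored morphologically by fluorescence microscopy, over 600 cells analyzed. % apoptosis = apoptotic cells / total cells counted × 100. Mean and SD of three determinations. Comparison with vehicle by Student's t-test (MOLT3) or Tukey HSD (U937).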

The test system of experiment [6] is U-937. The experiment can be described thus: Induction of apoptosis in human U937 cells at 10 uM after 24 hrs by fluorescence microscopy. An outline of the steps: as §2
The subject of experiment [7] is U-937. As to the kind of experiment: Induction of apoptosis in human U937 cells after 24 hrs by fluorescence microscopy. The method in brief: as §2
Experiment [8] has as its system MOLT-3. The experiment can be described thus: Induction of apoptosis in human MOLT3 cells after 24 hrs by fluorescence microscopy. The method in brief: as §2

Turning to `C=C(CO[C@@H]1O[C@H](COC(C)=O)[C@@H](OC(C)=O)[C@H](OC(C)=O)[C@H]1OC(C)=O)[S+]([O-])c1cccc([S+]([O-])C(=C)CO[C@@H]2O[C@H](COC(C)=O)[C@@H](OC(C)=O)[C@H](OC(C)=O)[C@H]2OC(C)=O)c1` (stereo partly drawn), the outcome in experiment [1], in experiment [2], in experiment [3] and in experiment [4] was Active. For the same compound, the result in experiment [5] and in experiment [6] was inactive. In addition, the Activity entry in experiment [7] and in experiment [8] was “Dose-dependent effect” throughout.
